{"data": "Assay results pooled from the literature", "EGFR": "Epidermal growth factor receptor (EGFR, Homo sapiens, UniProt P00533)", "EGFR L858R/T790M": "Epidermal growth factor receptor (EGFR, Homo sapiens, UniProt P00533, L858R/T790M)", "EGFR G719C": "Epidermal growth factor receptor (EGFR, Homo sapiens, UniProt P00533, G719C)", "note": "Protocols differ between the studies behind these lines."}
{"Structure (SMILES)": "O=c1[nH]c2ccccc2n1C1CCN(Cc2ccc(-c3[nH]c4cc5ncnc5cc4nc3-c3ccccc3)cc2)CC1", "target": "EGFR", "read-out": "cell-free assay", "concentration": "0.5 µM", "quantity": "remaining signal", "result": "99.8%"}
{"Structure (SMILES)": "C#Cc1n[nH]c2c(-c3cn([C@@H](C)c4ccccc4)c(=O)[nH]c3=O)cc(F)cc12", "target": "EGFR L858R/T790M", "read-out": "enzyme activity", "action": "inhibitor", "concentration": "0.1 µM", "quantity": "inhibition", "result": "-4.9%"}
{"Structure (SMILES)": "C[C@H](C(=O)N[C@H]1COc2ccccc2[C@@H]1S(C)(=O)=O)c1ccc(F)cc1", "target": "EGFR", "read-out": "enzyme activity", "action": "inhibitor", "concentration": "10 µM", "quantity": "inhibition", "result": "1%"}
{"Structure (SMILES)": "Cc1nn(C)cc1-c1nc2c(N3CCN(Cc4ccc(Cl)cc4)CC3)c(Cl)cnc2[nH]1", "target": "EGFR G719C", "read-out": "binding", "technique": "competition with immobilised ligand", "concentration": "1 µM", "quantity": "remaining binding", "result": "86%"}
{"Structure (SMILES)": "Cn1cc(-c2cc(F)cc(N3CCn4c(cc5c4CCCC5)C3=O)c2CO)cc(Nc2ccc(N3CCN(C4COC4)CC3)cn2)c1=O", "target": "EGFR", "read-out": "enzyme activity", "action": "inhibitor", "concentration": "0.1 µM", "quantity": "inhibition", "result": "7%"}
{"Structure (SMILES)": "N#CC1(c2ccccn2)CCN(Cc2cc(C(=O)O)c(=O)n3ccccc23)CC1", "target": "EGFR L858R/T790M", "read-out": "cell-free assay", "technique": "competition with immobilised ligand", "concentration": "1 µM", "quantity": "remaining binding", "result": "71%"}
{"Structure (SMILES)": "Nc1ncc(-c2nc(N3CCOCC3)nc(N3CCOCC3)n2)c(C(F)F)n1", "target": "EGFR G719C", "read-out": "cell-free assay", "technique": "competition with immobilised ligand", "concentration": "10 µM", "quantity": "remaining binding", "result": "56%"}
{"Structure (SMILES)": "CCn1cnc2c(Nc3cccc(Cl)c3)nc(N[C@H]3CCCC[C@H]3N)nc21", "target": "EGFR", "read-out": "cell-free assay", "concentration": "0.5 µM", "quantity": "remaining signal", "result": "98.1%"}
{"Structure (SMILES)": "CC(C)[C@@H]1NC(=O)[C@H](C)NC(=O)[C@H](C)NC(=O)[C@H](Cc2ccc(O)cc2)NC(=O)[C@H](Cc2ccc(O)cc2)NC(=O)[C@H](Cc2ccccc2)NC(=O)[C@@H](Cc2ccc(O)cc2)NC(=O)CSC[C@@H](C(=O)NCC(N)=O)NC(=O)[C@H](C)NC(=O)[C@H](CCCNC(=N)N)NC(=O)[C@H](CCCNC(=N)N)NC(=O)[C@H](Cc2ccc(O)cc2)NC(=O)[C@H](C(C)C)NC(=O)[C@H](C(C)C)NC(=O)[C@H](CC(N)=O)NC1=O", "target": "EGFR", "read-out": "binding", "technique": "SPR", "quantity": "kon", "result": "38800 M⁻¹ s⁻¹"}
{"Structure (SMILES)": "C#Cc1n[nH]c2c(-c3cn([C@@H](C)c4ccccn4)c(=O)[nH]c3=O)cc(F)cc12", "target": "EGFR L858R/T790M", "read-out": "enzyme activity", "action": "inhibitor", "concentration": "0.1 µM", "quantity": "inhibition", "result": "-3.6%"}
{"Structure (SMILES)": "Cn1cncc1[C@@](O)(COc1ccc(C#N)cc1-c1ccc(OC(F)(F)F)cc1)c1ccc(C#N)cc1", "target": "Epidermal growth factor receptor (EGFR, Homo sapiens, UniProt P00533, del746-750)", "read-out": "cell-free assay", "technique": "competition with immobilised ligand", "concentration": "1 µM", "quantity": "remaining binding", "result": "100%"}
